In ChEMBL document CHEMBL1629485, “Lead identification of conformationally restricted β-lactam type combretastatin analogues: synthesis, antiproliferative activity and tubulin targeting effects” (Eur J Med Chem, 2010):

Columns and labels:
MDA-MB-231 [1] = assay: Cell cycle arrest in estrogen receptor deficient human MDA-MB-231 cells assessed as accumulation at S phase at 1 uM after 72 hrs using propidium iodide staining by flow cytometry relative to control; assay type: functional
Outline: (§1)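 MDA-MB-231 cells in DMEM with 10% FBS and 2 mM L-glutamine, seeded at 18 × 10⁴ cells/mL. Exposed to test agent at the stated final concentration, or to 1% (v/v) ethanol vehicle, for 24, 48 or 72 h. Harvested by scraping and centrifugation, then RNase A treatment and propidium iodide DNA staining for at least 30 min at 37 °C. 10,000 cells per sample read at 488 nm by flow cytometry; mean ± SD of three experiments.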

MDA-MB-231 [2] = assay: Cell cycle arrest in estrogen receptor deficient human MDA-MB-231 cells assessed as accumulation at G2/M phase at 10 nM after 48 hrs using propidium iodide staining by flow cytometry relative to control; assay type: functional; outline: as §1
MDA-MB-231 [3] = assay: Cytotoxicity against estrogen receptor deficient human MDA-MB-231 cells assessed as LDH release at 10 uM; assay type: functional
Outline: (§2)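 After compound treatment, LDH was measured with a commercial LDH kit. Result is % cell lysis at 10 μM compound.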

MCF7 [4] = assay: Antiproliferative activity against human MCF7 cells expressing estrogen receptor after 72 hrs by MTT assay; assay type: functional, cell-based; settings: MCF7, 72 h
MDA-MB-231 [5] = assay: Cell cycle arrest in estrogen receptor deficient human MDA-MB-231 cells assessed as accumulation at sub-G1 phase at 1 uM after 72 hrs using propidium iodide staining by flow cytometry relative to control; assay type: functional; outline: as §1
MDA-MB-231 [6] = assay: Cell cycle arrest in estrogen receptor deficient human MDA-MB-231 cells assessed as accumulation at sub-G1 phase at 10 uM after 24 hrs using propidium iodide staining by flow cytometry relative to control; assay type: functional; outline: as §1
MDA-MB-231 [7] = assay: Cell cycle arrest in estrogen receptor deficient human MDA-MB-231 cells assessed as accumulation at sub-G1 phase at 10 uM after 72 hrs using propidium iodide staining by flow cytometry relative to control; assay type: functional; outline: as §1
MDA-MB-231 [8] = assay: Cell cycle arrest in estrogen receptor deficient human MDA-MB-231 cells assessed as accumulation at S phase at 1 uM after 24 hrs using propidium iodide staining by flow cytometry relative to control; assay type: functional; outline: as §1
MDA-MB-231 [9] = assay: Cell cycle arrest in estrogen receptor deficient human MDA-MB-231 cells assessed as appearance of polyploidy at 10 uM after 24 hrs using propidium iodide staining by flow cytometry relative to control; assay type: functional; outline: as §1
MDA-MB-231 [10] = assay: Cell cycle arrest in estrogen receptor deficient human MDA-MB-231 cells assessed as accumulation at S phase at 10 uM after 48 hrs using propidium iodide staining by flow cytometry relative to control; assay type: functional; outline: as §1
MDA-MB-231 [11] = assay: Cell cycle arrest in estrogen receptor deficient human MDA-MB-231 cells assessed as accumulation at S phase at 100 nM after 24 hrs using propidium iodide staining by flow cytometry relative to control; assay type: functional; outline: as §1
MDA-MB-231 [12] = assay: Cell cycle arrest in estrogen receptor deficient human MDA-MB-231 cells assessed as accumulation at sub-G1 phase at 10 nM after 72 hrs using propidium iodide staining by flow cytometry relative to control; assay type: functional; outline: as §1
MDA-MB-231 [13] = assay: Cell cycle arrest in estrogen receptor deficient human MDA-MB-231 cells assessed as accumulation at sub-G1 phase at 10 nM after 48 hrs using propidium iodide staining by flow cytometry relative to control; assay type: functional; outline: as §1
MDA-MB-231 [14] = assay: Cell cycle arrest in estrogen receptor deficient human MDA-MB-231 cells assessed as appearance of polyploidy at 10 uM after 48 hrs using propidium iodide staining by flow cytometry relative to control; assay type: functional
Outline: (§3)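 MDA-MB-231 cells seeded at 18 × 10⁴ cells/mL and exposed to 1% (v/v) ethanol vehicle or compound at final concentrations (10 nM, 100 nM, 10 µM at all times; 1 µM also at 24 and 72 h). Cells harvested after 24, 48 or 72 h and treated with RNase A and propidium iodide for at least 30 min at 37 °C. 10,000 cells read at 488 nm by flow cytometry. Percent cells per phase reported, including polyploid; mean ± SD of three experiments.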

MCF7 [15] = assay: Cytotoxicity against human MCF7 cells expressing estrogen receptor assessed as LDH release at 10 uM; assay type: functional; outline: as §2
MDA-MB-231 [16] = assay: Cell cycle arrest in estrogen receptor deficient human MDA-MB-231 cells assessed as appearance of polyploidy at 10 nM after 24 hrs using propidium iodide staining by flow cytometry relative to control; assay type: functional; outline: as §1
MDA-MB-231 [17] = assay: Cell cycle arrest in estrogen receptor deficient human MDA-MB-231 cells assessed as appearance of polyploidy at 1 uM after 72 hrs using propidium iodide staining by flow cytometry relative to control; assay type: functional; outline: as §1
MDA-MB-231 [18] = assay: Cell cycle arrest in estrogen receptor deficient human MDA-MB-231 cells assessed as accumulation at G1 phase at 10 nM after 48 hrs using propidium iodide staining by flow cytometry relative to control; assay type: functional; outline: as §1
MDA-MB-231 [19] = assay: Cell cycle arrest in estrogen receptor deficient human MDA-MB-231 cells assessed as appearance of polyploidy at 100 nM after 48 hrs using propidium iodide staining by flow cytometry relative to control; assay type: functional; outline: as §3
MDA-MB-231 [20] = assay: Cell cycle arrest in estrogen receptor deficient human MDA-MB-231 cells assessed as appearance of polyploidy at 10 nM after 48 hrs using propidium iodide staining by flow cytometry relative to control; assay type: functional; outline: as §1
MDA-MB-231 [21] = assay: Cell cycle arrest in estrogen receptor deficient human MDA-MB-231 cells assessed as accumulation at G1 phase at 10 nM after 72 hrs using propidium iodide staining by flow cytometry relative to control; assay type: functional; outline: as §1
MDA-MB-231 [22] = assay: Cell cycle arrest in estrogen receptor deficient human MDA-MB-231 cells assessed as accumulation at G1 phase at 10 uM after 72 hrs using propidium iodide staining by flow cytometry relative to control; assay type: functional; outline: as §1
MDA-MB-231 [23] = assay: Cell cycle arrest in estrogen receptor deficient human MDA-MB-231 cells assessed as accumulation at G2/M phase at 10 uM after 24 hrs using propidium iodide staining by flow cytometry relative to control; assay type: functional; outline: as §1
MDA-MB-231 [24] = assay: Cell cycle arrest in estrogen receptor deficient human MDA-MB-231 cells assessed as accumulation at G1 phase at 10 nM after 24 hrs using propidium iodide staining by flow cytometry relative to control; assay type: functional; outline: as §1
MDA-MB-231 [25] = assay: Cell cycle arrest in estrogen receptor deficient human MDA-MB-231 cells assessed as accumulation at G2/M phase at 100 nM after 48 hrs using propidium iodide staining by flow cytometry relative to control; assay type: functional; outline: as §1
MDA-MB-231 [26] = assay: Cell cycle arrest in estrogen receptor deficient human MDA-MB-231 cells assessed as accumulation at G2/M phase at 100 nM after 72 hrs using propidium iodide staining by flow cytometry relative to control; assay type: functional; outline: as §1
MDA-MB-231 [27] = assay: Cell cycle arrest in estrogen receptor deficient human MDA-MB-231 cells assessed as accumulation at G1 phase at 10 uM after 24 hrs using propidium iodide staining by flow cytometry relative to control; assay type: functional; outline: as §1
MDA-MB-231 [28] = assay: Cell cycle arrest in estrogen receptor deficient human MDA-MB-231 cells assessed as accumulation at S phase at 10 nM after 72 hrs using propidium iodide staining by flow cytometry relative to control; assay type: functional; outline: as §1
MDA-MB-231 [29] = assay: Cell cycle arrest in estrogen receptor deficient human MDA-MB-231 cells assessed as accumulation at G2/M phase at 1 uM after 72 hrs using propidium iodide staining by flow cytometry relative to control; assay type: functional; outline: as §1
MDA-MB-231 [30] = assay: Cell cycle arrest in estrogen receptor deficient human MDA-MB-231 cells assessed as accumulation at G2/M phase at 10 nM after 72 hrs using propidium iodide staining by flow cytometry relative to control; assay type: functional; outline: as §1

COc1ccc(C2CC(=O)N2c2cc(OC)c(OC)c(OC)c2)cc1O (stereo not given)
Activity (MDA-MB-231 [1]): 7.76% | Activity (MDA-MB-231 [2]): 23.71% | Activity (MDA-MB-231 [3]): 16% | IC50 (MCF7 [4]): 17 nM | Activity (MDA-MB-231 [5]): 50.53% | Activity (MDA-MB-231 [6]): 3.18% | Activity (MDA-MB-231 [7]): 46.49% | Activity (MDA-MB-231 [8]): 6.01% | Activity (MDA-MB-231 [9]): 3.85% | Activity (MDA-MB-231 [10]): 4.47% | Activity (MDA-MB-231 [11]): 6.05% | Activity (MDA-MB-231 [12]): 15.25% | Activity (MDA-MB-231 [13]): 11.57% | Activity (MDA-MB-231 [14]): 2.28% | Activity (MCF7 [15]): 9% | Activity (MDA-MB-231 [16]): 2.84% | Activity (MDA-MB-231 [17]): 5.97% | Activity (MDA-MB-231 [18]): 45.25% | Activity (MDA-MB-231 [19]): 4.61% | Activity (MDA-MB-231 [20]): 6.1% | Activity (MDA-MB-231 [21]): 48.24% | Activity (MDA-MB-231 [22]): 17.14% | Activity (MDA-MB-231 [23]): 55.36% | Activity (MDA-MB-231 [24]): 48.33% | Activity (MDA-MB-231 [25]): 36.42% | Activity (MDA-MB-231 [26]): 12.62% | Activity (MDA-MB-231 [27]): 29.3% | Activity (MDA-MB-231 [28]): 9.08% | Activity (MDA-MB-231 [29]): 21.24% | Activity (MDA-MB-231 [30]): 17.68%
